pIC50: −log10 of the molar value. Values belong to the molecule of their own block, whether it stands above or below them. Activity calls are given as the source filed them. The rule behind the calls is not given here.
Tests used:
[1] = tested on: SW480; assay: Cytotoxicity against human SW480 cells by MTT assay; assay type: functional, cell-based
Outline: (§1)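 Antiproliferative IC50 was measured in human tumor lines: H460a (lung), HCT116, RKO and SW480 (colon), and MDA-MB435 (breast). Values are the mean of duplicate wells.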

[2] = molecular target: Cyclin-dependent kinase 2/cyclin E (Homo sapiens, UniProt P24941); assay: Inhibition of CDK2-cyclin E; assay type: protein-complex assay
Outline: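 CDK2 was paired with cyclin E1. IC50 came from at least two replicates at each concentration.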

[3] = tested on: CDK1-cyclin B (Homo sapiens); assay: Inhibition of CDK1-cyclin B
[4] = molecular target: CDK4-cyclin D1 (Homo sapiens); assay: Inhibition of CDK4-cyclin D1
[5] = molecular target: Focal adhesion kinase 1 (Homo sapiens, UniProt Q05397); assay: Inhibition of FAK
[6] = molecular target: Proto-oncogene tyrosine-protein kinase Src (Homo sapiens, UniProt P12931); assay: Inhibition of Src
[7] = molecular target: Vascular endothelial growth factor receptor 2 (Homo sapiens, UniProt P35968); assay: Inhibition of KDR
[8] = Inhibition of FGFR
[9] = Inhibition of PDGFR
[10] = molecular target: Epidermal growth factor receptor (Homo sapiens, UniProt P00533); assay: Inhibition of EGFR
[11] = molecular target: CDK1-cyclin A1 (Homo sapiens); assay: Inhibition of CDK1-cyclin A1
[12] = molecular target: CDK4-cyclin D1 (Homo sapiens); assay: Inhibition of CDK4/Cyclin D1
[13] = tested on: HCT-116; assay: Cytotoxicity against human HCT116 cells by MTT assay; assay type: functional, cell-based; outline: as §1
[14] = tested on: NCI-H460; assay: Cytotoxicity against human H460a cells by MTT assay; assay type: functional, cell-based; outline: as §1
[15] = tested on: RKO; assay: Cytotoxicity against human RKO cells by MTT assay; assay type: functional, cell-based; outline: as §1
[16] = tested on: MDA-MB-435; assay: Cytotoxicity against human MDA-MB-435 cells by MTT assay; assay type: functional, cell-based; outline: as §1
[17] = tested on: SW480; assay: Antitumor activity against human SW480 cells xenografted in mouse assessed as inhibition of tumor growth at 3.125 mg/kg, po bid for 20 days; assay type: functional; conditions: SW480, 480 h
Outline: (§2)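 SW480 tumor-bearing nude mice dosed per os by gavage (0.2 ml/animal) twice daily for 20 days at 3.125, 1.56 and 0.78 mg/kg, with vehicle b.i.d. control. Tumor growth was followed over days post-implant and expressed as %T/C and % inhibition, with p values. Body weight change was tracked over the study.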

[18] = tested on: SW480; assay: Antitumor activity against human SW480 cells xenografted in mouse assessed as inhibition of tumor growth at 1.56 mg/kg, po bid for 20 days; assay type: functional; conditions: SW480, 480 h; outline: as §2
[19] = tested on: NCI-H460; assay: Antitumor activity against human H460 cells xenografted in mouse assessed as inhibition of tumor growth administered as po bid for 20 days; assay type: functional, organism-based
[20] = tested on: LOX; assay: Antitumor activity against human LOX cells xenografted in mouse assessed as inhibition of tumor growth administered as po bid for 20 days; assay type: functional, organism-based
[21] = tested on: LoVo; assay: Antitumor activity against human LoVo cells xenografted in mouse assessed as inhibition of tumor growth administered as po bid for 20 days; assay type: functional, organism-based
[22] = tested on: A549; assay: Antitumor activity against human A549 cells xenografted in mouse assessed as inhibition of tumor growth administered as po bid for 20 days; assay type: functional, organism-based
[23] = tested on: Mus musculus; assay: Toxicity in human SW480 cells xenografted mouse assessed as mortality at 0.78 to 3.125 mg/kg, po bid for 20 days; assay type: organism-based; design: dose 0.78-3.125 mg/kg, route oral; conditions: in vivo, 480 h
Outline: (§3)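 SW480 tumour-bearing nude mice were dosed by oral gavage (0.2 ml/animal) at 3.125, 1.56 or 0.78 mg/kg b.i.d. for 20 days, against a vehicle b.i.d. group. Animals were watched for drug-related toxicity, with body weight and tumour growth followed over days after tumour cell implant.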

[24] = tested on: Mus musculus; assay: Toxicity in human SW480 cells xenografted mouse assessed as overt signs at 0.78 to 3.125 mg/kg, po bid for 20 days; assay type: organism-based; design: dose 0.78-3.125 mg/kg, route oral; conditions: in vivo, 480 h; outline: as §3
[25] = tested on: Mus musculus; assay: Toxicity in human SW480 cells xenografted mouse assessed as body weight gain at 0.78 to 3.125 mg/kg, po bid for 20 days; assay type: organism-based; design: dose 0.78-3.125 mg/kg, route oral; conditions: in vivo, 480 h; outline: as §2

Vascular endothelial growth factor receptor 2, sequence (P35968 whole entry): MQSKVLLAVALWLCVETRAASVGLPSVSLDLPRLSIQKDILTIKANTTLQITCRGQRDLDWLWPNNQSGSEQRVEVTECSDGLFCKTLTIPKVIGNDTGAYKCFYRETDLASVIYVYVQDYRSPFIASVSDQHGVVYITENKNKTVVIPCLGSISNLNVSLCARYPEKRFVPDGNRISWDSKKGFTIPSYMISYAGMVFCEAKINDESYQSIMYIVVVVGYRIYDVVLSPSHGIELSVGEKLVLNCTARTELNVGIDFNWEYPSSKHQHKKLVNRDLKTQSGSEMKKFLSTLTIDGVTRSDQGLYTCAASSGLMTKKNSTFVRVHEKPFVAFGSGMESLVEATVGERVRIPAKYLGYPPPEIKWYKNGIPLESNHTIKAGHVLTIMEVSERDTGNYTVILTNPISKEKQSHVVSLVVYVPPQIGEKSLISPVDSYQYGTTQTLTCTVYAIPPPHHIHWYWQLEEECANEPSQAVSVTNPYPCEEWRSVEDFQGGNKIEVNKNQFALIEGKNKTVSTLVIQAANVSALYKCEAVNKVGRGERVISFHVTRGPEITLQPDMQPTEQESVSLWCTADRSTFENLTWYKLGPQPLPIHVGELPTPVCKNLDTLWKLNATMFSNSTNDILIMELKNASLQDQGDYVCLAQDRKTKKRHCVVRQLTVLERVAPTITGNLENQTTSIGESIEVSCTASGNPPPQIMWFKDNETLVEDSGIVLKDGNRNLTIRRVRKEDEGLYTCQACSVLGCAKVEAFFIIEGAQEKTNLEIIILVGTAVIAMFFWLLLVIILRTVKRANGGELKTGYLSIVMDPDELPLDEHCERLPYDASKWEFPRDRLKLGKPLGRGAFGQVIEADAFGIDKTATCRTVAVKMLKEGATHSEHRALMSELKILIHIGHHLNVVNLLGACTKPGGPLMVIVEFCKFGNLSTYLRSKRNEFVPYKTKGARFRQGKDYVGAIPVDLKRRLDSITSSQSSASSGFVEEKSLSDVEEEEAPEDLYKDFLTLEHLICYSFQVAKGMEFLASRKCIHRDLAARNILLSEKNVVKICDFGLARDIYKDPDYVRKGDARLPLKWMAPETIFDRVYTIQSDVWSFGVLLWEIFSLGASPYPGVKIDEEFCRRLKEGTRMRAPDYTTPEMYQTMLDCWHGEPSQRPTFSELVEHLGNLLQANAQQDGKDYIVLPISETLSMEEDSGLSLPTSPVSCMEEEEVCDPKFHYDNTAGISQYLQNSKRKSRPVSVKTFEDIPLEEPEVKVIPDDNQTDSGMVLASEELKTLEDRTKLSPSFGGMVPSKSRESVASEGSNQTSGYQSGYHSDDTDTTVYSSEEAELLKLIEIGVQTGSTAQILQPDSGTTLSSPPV
Epidermal growth factor receptor, sequence (P00533 whole entry): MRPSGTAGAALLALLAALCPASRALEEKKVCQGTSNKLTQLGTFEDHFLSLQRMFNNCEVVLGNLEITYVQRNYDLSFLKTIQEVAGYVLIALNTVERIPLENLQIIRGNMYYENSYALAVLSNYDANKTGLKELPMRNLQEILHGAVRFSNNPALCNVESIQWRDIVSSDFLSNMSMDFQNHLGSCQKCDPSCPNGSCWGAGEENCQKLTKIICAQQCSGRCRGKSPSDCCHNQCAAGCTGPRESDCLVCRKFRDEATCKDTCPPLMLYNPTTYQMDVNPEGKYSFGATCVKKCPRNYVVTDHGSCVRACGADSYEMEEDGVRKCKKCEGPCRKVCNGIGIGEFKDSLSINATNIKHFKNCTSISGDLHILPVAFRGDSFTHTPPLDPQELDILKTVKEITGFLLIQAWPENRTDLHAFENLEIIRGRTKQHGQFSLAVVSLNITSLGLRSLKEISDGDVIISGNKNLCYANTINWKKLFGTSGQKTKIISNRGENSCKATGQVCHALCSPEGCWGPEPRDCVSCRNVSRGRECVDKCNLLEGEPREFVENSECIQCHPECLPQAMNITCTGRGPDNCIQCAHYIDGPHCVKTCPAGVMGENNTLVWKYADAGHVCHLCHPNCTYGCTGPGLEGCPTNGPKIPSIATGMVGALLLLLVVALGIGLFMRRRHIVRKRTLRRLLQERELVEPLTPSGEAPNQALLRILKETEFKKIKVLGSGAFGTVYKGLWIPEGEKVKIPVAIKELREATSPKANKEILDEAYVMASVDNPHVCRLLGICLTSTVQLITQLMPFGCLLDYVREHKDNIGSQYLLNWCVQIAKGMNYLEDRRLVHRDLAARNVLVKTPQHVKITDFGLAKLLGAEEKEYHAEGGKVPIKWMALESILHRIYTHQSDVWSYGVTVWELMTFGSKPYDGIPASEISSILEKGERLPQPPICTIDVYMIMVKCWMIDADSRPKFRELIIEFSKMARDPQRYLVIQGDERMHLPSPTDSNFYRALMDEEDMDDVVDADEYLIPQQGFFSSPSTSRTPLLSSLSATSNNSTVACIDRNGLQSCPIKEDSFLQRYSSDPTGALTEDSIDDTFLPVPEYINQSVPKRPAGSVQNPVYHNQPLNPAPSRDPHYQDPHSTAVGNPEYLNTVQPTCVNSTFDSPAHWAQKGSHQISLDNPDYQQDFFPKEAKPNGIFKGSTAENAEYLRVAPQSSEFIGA
Focal adhesion kinase 1, sequence (Q05397 whole entry): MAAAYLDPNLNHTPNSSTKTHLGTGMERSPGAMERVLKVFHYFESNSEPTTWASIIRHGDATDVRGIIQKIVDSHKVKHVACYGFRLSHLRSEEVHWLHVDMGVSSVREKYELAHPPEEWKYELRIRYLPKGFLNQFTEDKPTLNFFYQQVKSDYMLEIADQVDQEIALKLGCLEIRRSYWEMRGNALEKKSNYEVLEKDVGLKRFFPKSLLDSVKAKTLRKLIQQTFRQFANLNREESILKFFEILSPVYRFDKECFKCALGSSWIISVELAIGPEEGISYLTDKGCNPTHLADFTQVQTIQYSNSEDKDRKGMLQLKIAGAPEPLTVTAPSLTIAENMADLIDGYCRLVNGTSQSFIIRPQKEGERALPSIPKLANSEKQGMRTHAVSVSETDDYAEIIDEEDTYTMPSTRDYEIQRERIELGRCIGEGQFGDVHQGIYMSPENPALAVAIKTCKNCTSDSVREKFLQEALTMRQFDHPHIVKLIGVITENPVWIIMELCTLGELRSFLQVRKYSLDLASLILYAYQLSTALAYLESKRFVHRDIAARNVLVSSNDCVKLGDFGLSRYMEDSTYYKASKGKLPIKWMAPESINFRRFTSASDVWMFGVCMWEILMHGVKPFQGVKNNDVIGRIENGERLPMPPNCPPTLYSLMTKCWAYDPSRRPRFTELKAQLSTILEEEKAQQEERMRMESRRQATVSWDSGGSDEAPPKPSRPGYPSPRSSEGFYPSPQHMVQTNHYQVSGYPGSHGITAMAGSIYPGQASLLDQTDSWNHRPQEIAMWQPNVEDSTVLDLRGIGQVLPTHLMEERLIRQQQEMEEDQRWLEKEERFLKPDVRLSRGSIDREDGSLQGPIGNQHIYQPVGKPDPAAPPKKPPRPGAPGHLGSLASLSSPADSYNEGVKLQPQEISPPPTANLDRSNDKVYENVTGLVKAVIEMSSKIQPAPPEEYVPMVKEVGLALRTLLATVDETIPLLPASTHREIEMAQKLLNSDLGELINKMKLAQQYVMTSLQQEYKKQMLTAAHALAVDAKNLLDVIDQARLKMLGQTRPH
Proto-oncogene tyrosine-protein kinase Src, sequence (P12931 2-536 limits assumed): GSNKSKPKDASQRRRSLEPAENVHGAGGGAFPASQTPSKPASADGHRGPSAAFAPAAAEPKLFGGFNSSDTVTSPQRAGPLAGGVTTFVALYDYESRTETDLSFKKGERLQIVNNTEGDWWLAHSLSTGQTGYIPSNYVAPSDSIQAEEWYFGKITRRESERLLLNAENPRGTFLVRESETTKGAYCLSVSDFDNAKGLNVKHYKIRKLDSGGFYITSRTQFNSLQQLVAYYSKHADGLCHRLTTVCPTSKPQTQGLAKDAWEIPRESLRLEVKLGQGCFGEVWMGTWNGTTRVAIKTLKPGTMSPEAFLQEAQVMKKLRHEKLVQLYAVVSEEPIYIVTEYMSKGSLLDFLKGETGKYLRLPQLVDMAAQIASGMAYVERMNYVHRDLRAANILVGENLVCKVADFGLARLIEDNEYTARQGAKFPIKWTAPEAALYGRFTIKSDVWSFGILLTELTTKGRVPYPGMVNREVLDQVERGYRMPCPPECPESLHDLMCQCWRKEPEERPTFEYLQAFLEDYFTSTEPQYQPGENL

pIC50 [2]: 5.70 | pIC50 [3]: 5.00 | pIC50 [4]: < 4.52
Compound: Nc1n[nH]c2nc(-c3cccs3)cc(C(F)(F)F)c12
pIC50 [1]: 5.22

pIC50 [2]: 6.94
Compound: Cc1[nH]nc2c1N=C(c1ccccc1)c1ccccc1N2
pIC50 [1]: 5.82

Compound: N#Cc1ccc2c(c1)C(c1ccccc1F)=Nc1c[nH]nc1N2
pIC50 [1]: 6.96 | pIC50 [2]: 7.80 | pIC50 [5]: 5.92 | pIC50 [6]: 5.27 | pIC50 [7]: 7.41 | pIC50 [8]: 7.17 | pIC50 [9]: 7.29 | pIC50 [10]: 4.96 | pIC50 [11]: 6.86 | pIC50 [12]: 6.28

pIC50 [2]: 7.30
Compound: O=[N+]([O-])c1ccc2c(c1)C(c1ccccc1Cl)=Nc1c(n[nH]c1-c1ccncc1)N2
pIC50 [1]: 4.92

pIC50 [2]: 7.15 | pIC50 [3]: 6.30 | pIC50 [4]: 5.00
Compound: O=[N+]([O-])c1ccc2c(c1)C(c1ccccc1Cl)=Nc1c[nH]nc1N2
pIC50 [1]: 5.22

pIC50 [2]: 7.46 | pIC50 [5]: 5.16 | pIC50 [6]: < 4.22 | pIC50 [7]: 7.14 | pIC50 [8]: 7.00 | pIC50 [9]: 7.08 | pIC50 [10]: < 5.00
Compound: Cc1[nH]nc2c1N=C(c1ccccc1Cl)c1cc([N+](=O)[O-])ccc1N2
pIC50 [1]: 6.80

pIC50 [2]: 6.63
Compound: O=[N+]([O-])c1ccc2c(c1)C(c1ccccc1Cl)=Nc1c(n[nH]c1C(F)(F)F)N2

pIC50 [2]: 7.42 | pIC50 [5]: 6.74 | pIC50 [6]: 6.03 | pIC50 [7]: 7.48 | pIC50 [8]: 7.35 | pIC50 [9]: 7.64 | pIC50 [10]: 6.14
Compound: CC(=O)Nc1ccc2c(c1)C(c1ccccc1Cl)=Nc1c[nH]nc1N2
pIC50 [13]: 6.34 | pIC50 [1]: 6.15 | pIC50 [14]: 6.26 | pIC50 [15]: 6.10 | pIC50 [16]: 6.10

pIC50 [2]: 6.59
Compound: NC(=O)c1[nH]nc2c1N=C(c1ccccc1Cl)c1cc([N+](=O)[O-])ccc1N2

pIC50 [2]: 6.62
Compound: O=[N+]([O-])c1ccc2c(c1)C(c1ccccc1Cl)=Nc1c(n[nH]c1CO)N2
pIC50 [1]: 6.62

pIC50 [2]: 7.70
Compound: O=[N+]([O-])c1ccc2c(c1)C(c1ccccc1Cl)=Nc1c(n[nH]c1-c1ccc[nH]1)N2
pIC50 [1]: 5.28

pIC50 [2]: 7.03
Compound: Cc1[nH]nc2c1N=C(c1ccccc1)c1cc(F)ccc1N2
pIC50 [1]: 5.66

pIC50 [2]: 6.68
Compound: O=[N+]([O-])c1ccc2c(c1)C(c1ccccc1Cl)=Nc1c(n[nH]c1-c1ccccc1)N2
pIC50 [1]: 4.74

pIC50 [2]: 5.30
Compound: O=[N+]([O-])c1ccc2c(c1)C(c1ccccc1Cl)=Nc1c(n[nH]c1CCc1ccccc1)N2
pIC50 [1]: 4.82

pIC50 [2]: 6.98
Compound: Cc1[nH]nc2c1N=C(c1ccccc1Cl)c1ccccc1N2
pIC50 [1]: 5.42

pIC50 [2]: 7.19
Compound: Cc1[nH]nc2c1N=C(c1ccccc1F)c1ccccc1N2
pIC50 [1]: 6.40

Compound: Nc1ccc2c(c1)C(c1ccccc1Cl)=Nc1c[nH]nc1N2
pIC50 [13]: 5.99 | pIC50 [1]: 6.30 | pIC50 [2]: 7.06 | pIC50 [5]: 6.82 | pIC50 [6]: 5.74 | pIC50 [7]: 7.47 | pIC50 [8]: 7.30 | pIC50 [9]: 7.82 | pIC50 [10]: 6.00 | pIC50 [14]: 5.97 | pIC50 [15]: 6.51 | pIC50 [16]: 6.02 | inhibition in vivo at 3.125 mg/kg [17]: 93% | inhibition in vivo at 1.56 mg/kg [18]: 70% | inhibition [19]: Active | inhibition [20]: Active | inhibition [21]: Active | inhibition [22]: Active | Activity [23]: Non-toxic | Activity [24]: Non-toxic | Activity [25]: 9%

pIC50 [2]: 8.00
Compound: CC(C)c1[nH]nc2c1N=C(c1ccccc1Cl)c1cc([N+](=O)[O-])ccc1N2
pIC50 [1]: 6.19

pIC50 [2]: 6.52
Compound: O=[N+]([O-])c1ccc2c(c1)C(c1ccccc1Cl)=Nc1c(n[nH]c1-c1cccnc1)N2
pIC50 [1]: 4.59

pIC50 [2]: 7.40
Compound: Cc1[nH]nc2c1N=C(c1ccccc1F)c1cc(F)ccc1N2
pIC50 [1]: 6.15

— ChEMBL document CHEMBL1255207, “Pyrazolobenzodiazepines: part I. Synthesis and SAR of a potent class of kinase inhibitors” (Bioorg Med Chem Lett, 2010)
